ChEMBL document CHEMBL1126796, “2-(Alkylamino)nicotinic acid and analogs. Potent angiotensin II antagonists” (J Med Chem, 1993)
One block for each molecule: values may come before it.

Tests used:
Rattus norvegicus [1] = assay: % decrease in blood pressure after 4 hours at a dose of 10 mg/kg in male rats by using Renal artery hypertensive model; assay type: functional
How it was run: (§1)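 Male Sprague-Dawley rats (300-350 g) were made hypertensive by renal artery ligation and used on day 6 or 7 after ligation. Arterial pressure was measured from an indwelling femoral artery catheter, with blood pressure and heart rate recorded on line. Read-out is % decrease in blood pressure at 4 h, ±SEM, with number of rats.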

Rattus norvegicus [2] = assay: % decrease in blood pressure after 4 hours in male rats at a dose of 3 mg/kg by using Renal artery hypertensive model; assay type: functional; how it was run: as §1
[3] = Cmax value after oral dose of 10 mg/kg; assay type: ADME, organism-based; parameters: dose 10 mg/kg, route oral; settings: in vivo
How it was run: (§2)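 Male Sprague-Dawley-derived rats were dosed with compound in normal saline (1 mL/kg), by gavage or as a slow IV bolus into the jugular vein. Heparinized tail-vein blood was taken at 0.25-24 h, extracted liquid-liquid and assayed by reverse-phase HPLC. Cmax is the observed peak concentration and AUC is mean (SEM). F compares oral with IV AUC, corrected for dose and assuming dose proportionality.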

[4] = Tmax value after oral dose of 10 mg/kg; assay type: ADME, organism-based; parameters: dose 10 mg/kg, route oral; settings: in vivo
How it was run: (§3)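 Male Sprague-Dawley-derived rats. Compound was given in normal saline at 1 mL/kg, either as a slow iv bolus into the jugular vein or orally by gavage. Plasma underwent liquid-liquid extraction and reverse-phase HPLC. Terminal elimination half-life and time of observed peak concentration were taken from the profiles.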

[5] = Cmax value after oral dose of 3.87 mg/kg; assay type: ADME, organism-based; parameters: dose 3.87 mg/kg, route oral; settings: in vivo; how it was run: as §2
[6] = Bioavailability after oral dose of […]; assay type: ADME, organism-based; settings: eutheria, in vivo
[7] = Plasma clearance after intravenous dose of 3.87 mg/kg; assay type: ADME, organism-based; parameters: dose 3.87 mg/kg, route intravenous; settings: read-out: Clp
How it was run: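 Male Sprague-Dawley-derived rats received a slow iv bolus into the jugular vein of the compound in normal saline (1 mL/kg). Tail-vein heparinized blood was drawn from 0.1 to 24 h and assayed by reverse-phase HPLC after liquid-liquid extraction. Total plasma clearance was calculated as dose divided by AUC and reported as mean (SEM).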

[8] = Bioavailability after oral dose of 3.87 mg/kg; assay type: ADME, organism-based; settings: eutheria, in vivo; how it was run: as §2
[9] = Area under curve after oral dose of 10 mg/kg; assay type: ADME, organism-based; parameters: dose 10 mg/kg, route oral; settings: in vivo; how it was run: as §2
[10] = Area under curve after oral dose of […]; assay type: ADME, organism-based; settings: in vivo
[11] = Volume of distribution of the terminal phase (CLp+ plasma elimination rate constant) after intravenous dose of 3.87 mg/kg; assay type: ADME, organism-based; parameters: dose 3.87 mg/kg, route intravenous; settings: read-out: Vbeta
How it was run: (§4)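 Jugular-vein slow iv bolus (normal saline, 1 mL/kg) in male Sprague-Dawley-derived rats. Plasma was sampled via the tail vein at 0.1–24 h and measured by reverse-phase HPLC after liquid-liquid extraction. Central volume was taken as dose divided by plasma concentration at time zero. Terminal-phase volume was derived from clearance and the plasma elimination rate constant.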

[12] = Volume of distribution of central compartment (dose+ plasma concentration at time zero) after intravenous dose of 3.87 mg/kg; assay type: ADME, organism-based; parameters: dose 3.87 mg/kg, route intravenous; settings: read-out: VI; how it was run: as §4
[13] = Tmax value after oral dose of […]; assay type: ADME, organism-based; settings: in vivo
[14] = Half-life period of compound after intravenous dose of 3.87 mg/kg; assay type: ADME, organism-based; parameters: dose 3.87 mg/kg, route intravenous; settings: in vivo; how it was run: as §3
[15] = target: T1, Type-1 angiotensin II receptor A (Rattus norvegicus, UniProt P25095); assay: Binding affinity against angiotensin II receptor from rat liver
T1 sequence (P25095 whole entry): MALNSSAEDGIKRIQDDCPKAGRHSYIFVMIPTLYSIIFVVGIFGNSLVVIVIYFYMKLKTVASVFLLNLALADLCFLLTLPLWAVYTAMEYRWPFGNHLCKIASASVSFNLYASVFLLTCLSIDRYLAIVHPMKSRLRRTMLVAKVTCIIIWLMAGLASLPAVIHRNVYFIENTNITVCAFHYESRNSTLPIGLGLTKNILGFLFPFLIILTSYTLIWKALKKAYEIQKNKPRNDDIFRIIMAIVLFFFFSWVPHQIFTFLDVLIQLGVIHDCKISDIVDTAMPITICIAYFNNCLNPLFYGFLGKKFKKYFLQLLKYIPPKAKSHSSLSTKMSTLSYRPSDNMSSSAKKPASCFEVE
How it was run: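 Rat liver membranes were incubated with [125I]-saralasin to measure angiotensin II type 1 receptor binding. Nonspecific binding was defined with 1 µM angiotensin.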

[16] = Cmax value after oral dose of […]; assay type: ADME, organism-based; settings: in vivo
[17] = Bioavailability after oral dose of 10 mg/kg; assay type: ADME, organism-based; settings: eutheria, in vivo; how it was run: as §2
Rattus norvegicus [18] = assay: % decrease in blood pressure after 4 hours in male rats at a dose of 1 mg/kg by using Renal artery hypertensive model; assay type: functional; how it was run: as §1
[19] = Area under curve after oral dose of 3.87 mg/kg; assay type: ADME, organism-based; parameters: dose 3.87 mg/kg, route oral; settings: in vivo; how it was run: as §2
[20] = Tmax value after oral dose of 3.87 mg/kg; assay type: ADME, organism-based; parameters: dose 3.87 mg/kg, route oral; settings: in vivo; how it was run: as §3
[21] = target: T2, Type-1 angiotensin II receptor (Oryctolagus cuniculus, UniProt P34976); assay: Antagonistic ability of angiotensin II to contract rabbit aorta; assay type: functional, tissue-based; settings: read-out: pA2 (converted)
T2 sequence (P34976 whole entry): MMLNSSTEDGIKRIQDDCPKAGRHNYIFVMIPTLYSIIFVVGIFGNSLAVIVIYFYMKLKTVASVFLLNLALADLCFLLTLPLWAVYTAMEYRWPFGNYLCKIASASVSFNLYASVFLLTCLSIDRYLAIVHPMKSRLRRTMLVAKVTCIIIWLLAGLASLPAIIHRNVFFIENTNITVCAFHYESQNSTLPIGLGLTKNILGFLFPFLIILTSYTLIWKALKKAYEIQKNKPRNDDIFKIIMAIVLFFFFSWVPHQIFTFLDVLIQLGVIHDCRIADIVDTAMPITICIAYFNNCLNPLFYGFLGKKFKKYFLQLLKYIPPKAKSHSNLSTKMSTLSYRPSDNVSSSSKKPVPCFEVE
How it was run: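 Angiotensin II contraction of rabbit aortic rings. Full pA2 from several drug concentrations by Schild plot (log drug concentration vs log(EC50 ratio-1)); EC50 ratio is the angiotensin II EC50 with drug over that without drug.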

Cmax [3]: 840 ng/mL
Tmax [4]: 0.9 h
Cmax [5]: 510 ng/mL
bioavailability [6]: 4.8%
clearance [7]: 0.85 mL/min
bioavailability [8]: 10.3%
AUC [9]: 2.83 µg/h/mL
AUC [10]: 6.65 µg/h/mL
Vd [11]: 0.42 L/kg
Vd [12]: 0.08 L/kg
Tmax [13]: 1.1 h
half-life [14]: 1.5 h
Ki [15]: 1770 pM
Cmax [16]: 1470 ng/mL
bioavailability [17]: 4.8%
AUC [19]: 2.38 µg/h/mL
Tmax [20]: 1.3 h
Compound: CCCCN(Cc1ccc(-c2ccccc2-c2nn[nH]n2)cc1)c1ncncc1C(=O)O.Cl
Decrease in blood pressure (Rattus norvegicus [1]): 41%
Decrease in blood pressure (Rattus norvegicus [2]): 18%
Decrease in blood pressure (Rattus norvegicus [18]): 10%

Kb [21]: 100 pM
Compound: CCc1cc(OCc2ccc(-c3ccccc3-c3nn[nH]n3)cc2)c2nc(OC(C)C)ccc2n1
